In ChEMBL document CHEMBL4513216, “Probing the Open Global Health Chemical Diversity Library for Multistage-Active Starting Points for Next-Generation Antimalarials” (ACS Infect Dis, 2020) one finds cytotoxicity data, which are given here for 98 compounds.

Each structure is given as a SMILES string.

The nature of the series: Toxicity liver stage against HepG2, at 10uM. Set-up: test concentration 10 uM, cell line HepG2-A16-CD81EGFP. As to conditions: human, HepG2-A16-CD81EGFP cells; read-out: INHIBITION
In kind it is cell-based. In a few lines:
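Uninfected HepG2-A16-CD81EGFP cells, 3 × 10^3 per well, 1536-well, plated on prespotted compound at 10 μM final, parasite-free screening media added to match infected plates; puromycin 10 μM positive, DMSO 0.5% negative; run in parallel with 48 h PbLuc assay at 37 °C, 5% CO2; viability by CellTiter-Glo luminescence, normalized to controls.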
Turning to `CC(C)[C@@H]1CN(Cc2cnc3c(S(C)(=O)=O)cnn3c2)C[C@H]1N(C)C`, the cytotoxicity at 10 µM is -3.5%.
In the case of `CCCOCC1CCN(C(=O)Cn2ncc(N3CCCC3)cc2=O)C1` (stereo not drawn), the cytotoxicity at 10 µM was 3.41%.
Take `CCCc1nnc(N2CCN(Cc3ccccc3OC)CC2)o1`: the cytotoxicity at 10 µM is -12%.
The same measure for `COCCNC(=O)[C@@H]1CCO[C@@H]2CCN(c3ccc(C)nn3)C[C@@H]21`: -73.2%; for `CC(=O)Nc1cc(CCC2CCN(C(=O)c3ccccn3)CC2)ccn1`: -0.331%.
Next, `c1cc2c(cc1-c1noc3c1CN(C1CCSC1)CC3)OCO2` (stereo not drawn): -16.9%; `Cn1ccnc1CN1CCN2C[C@H](Oc3ccccc3)C[C@H]2C1`: 7.14%; `O=C(NCCN1CCOCC1)NCc1cccnc1-n1cccn1`: -2.22%.
Next, `CCS(=O)(=O)N1Cc2ccccc2CC1C(=O)OCc1c(C)noc1C` (stereo not drawn): -9.26%.
As to `CCc1ncncc1C(=O)NC1CCc2nc(C)cn2C1` (stereo not drawn), the cytotoxicity at 10 µM is -17.3%.
Regarding `CCc1ncc2c(n1)CN(Cc1cn3ccsc3n1)CC2`, the cytotoxicity at 10 µM is -8.26%.
Next, `CNS(=O)(=O)c1cc(C)c2[nH]c(=O)cc(C)c2c1`: -7.76%; `Oc1ccc(Cl)cc1CNCc1ccccc1Cl`: -0.0124%; `O=C(CCC(=O)Nc1ccccc1)NCC(=O)c1ccc(F)cc1F`: -0.493%.
For `O=C(O)COc1ccc(Cl)cc1CN1CCC2(CCOCC2)CC1`, the cytotoxicity at 10 µM is -6.55%.
Next, `CC(=O)N1C[C@H](c2cc(O)nc(C)n2)[C@@H](c2ccccc2F)C1`: 1.65%; `O=C(c1ccco1)N1Cc2cnn(CC3CC3)c2C(COCC2CC2)C1` (stereo not drawn): 4.04%.
The same measure for `CSc1ccc(CNC(=O)Cc2c(C)n[nH]c2C)cc1`: 4.16%; for `NC(=O)c1cnn2c1NCC(CNC1(c3ccccc3)CCC1)C2` (stereo not drawn): -8.84%; for `Cc1ccc2c(c1)C(NCc1nnc3n1CCCCC3)CCCO2` (stereo not drawn): -3.39%.
The same measure for `CC(Cn1ccnc1)NC(=O)N(C)Cc1ccc2c(c1)OCCO2` (stereo not drawn): -29.5%; for `CC(C)N1CCc2ncn(C(C)C)c2C1C(=O)NCCN1CCCC1` (stereo not drawn): 3.11%; for `Cc1nc(-c2nnc[nH]2)sc1C(=O)N1CCCC(C(F)(F)F)C1` (stereo not drawn): 7.59%.
For `CC(C)(C)NC(=O)CNC(=O)CCc1ccccc1Br`, the cytotoxicity at 10 µM was found to be 3.09%.
Next, `O=c1[nH][nH]c2cn(-c3ccc(F)cc3)c(=O)n12`: -1.45%; `C=C(C)CN1CCN(Cc2nccn2C)C(C)C1` (stereo not drawn): -14.6%.
Next, `CC(C)(C(=O)NCc1ccccc1F)n1cc(Br)cn1`: 0.296%; `COCC(=O)N1CCC2(CC(C(=O)NCc3cccnc3)=NO2)C1` (stereo not drawn): -1.34%.
The same measure for `CN(C)c1cc(CNC(=O)c2ccccc2Cl)ccn1`: -8.28%; for `Cc1nc(C2CCCN(C(=O)c3cc(Cl)c[nH]3)C2)no1` (stereo not drawn): -8.29%; for `Cc1ccc(-c2nc(CNC3CCc4ncnn4C3)cs2)cc1` (stereo not drawn): -9.27%.
Take `Cc1cc2nc(C(C)C)cc(N3CCSCC3)n2n1`: the cytotoxicity at 10 µM was 3.24%.
Next, `Cc1occc1C(=O)N1CCc2c(COCC3CC3)cncc2C1`: -0.799%; `O=C1CCC(c2ccccc2)=NN1CN1CCCCCC1`: -86.3%.
The same measure for `O=C(NC1CC1)c1ccnc(N2CCOC(c3ccc(Cl)cc3)C2)c1` (stereo not drawn): 4.44%; for `O=C(c1ccc2c(c1)[nH]c(=O)n2C1CCCC1)N1CCCSCC1`: -41.2%; for `Cc1ncc(-c2ccnc(N3CCN(C)CC3)n2)c(-c2cccnc2)n1`: 4.36%.
As to `Cc1noc(C)c1CNS(=O)(=O)N(C)Cc1ccc(Cl)cc1`, the cytotoxicity at 10 µM worked out at 11.2%.
Next, `CCn1c(C)nnc1SCCNc1nc(C)nc2c1cnn2C`: 7.9%; `CC(C)N(CC(N)=O)Cc1csc(C(C)(C)C)n1`: -5.13%.
Next, `CCCN1CCC(Nc2nc(C)ns2)CC1`: -8.92%; `COc1c(C)cnc(CN2CCCC2Cn2nc(C)nc2C)c1C` (stereo not drawn): -3.21%; `Cc1nn(Cc2ccccc2)c(C)c1CNC1CCc2ncnn2C1` (stereo not drawn): -1.04%.
Next, `CN(Cc1ccccn1)C1CC2(CCN(Cc3ccccn3)CC2)C1`: -87%; `CCSCCNc1nc2c(s1)c(C)nn2C`: -0.145%; `Cc1cc(CN2C[C@@H]3CCCO[C@@H]3[C@H](Nc3ccccn3)C2)no1`: -4.72%.
As for `Cc1cc(-c2cnn(CCNC(=O)C3CC3)c2C2CC2)on1`, the cytotoxicity at 10 µM came to 11.7%.
The same measure for `COc1cc(NC(=O)C2CC(=O)N(c3cccc(F)c3)C2)ncn1` (stereo not drawn): -1.73%; for `CCOCCCNC(=O)C1CCC(=O)N(CCc2ccc(Cl)cc2)C1` (stereo not drawn): -0.591%.
The same measure for `CCS(=O)(=O)N1CCC(n2nc(-c3cc(C)oc3C)ccc2=O)CC1`: 8.82%.
For `Cc1ccc(C)c(OCC(O)CN(C)CC(=O)Nc2cc(C)on2)c1` (stereo not drawn), the cytotoxicity at 10 µM was -14.4%.
Next, `CC(C)(C)c1n[nH]c(C2CN(CCc3cccs3)CCO2)n1` (stereo not drawn): -7.36%; `CN(Cc1ccc2c(c1)OCCO2)C(=O)Cn1cccnc1=O`: 3.01%.
Next, `CC(C)Cc1cc(C(=O)NC(C)C)[nH]n1`: 5.67%; `Cc1cc(S(C)(=O)=O)c(C)c(S(=O)(=O)NC2CCCC2)c1`: 12.8%; `CC(C)c1cc(NC(=O)CN2CCc3ccccc3C2)on1`: -4.89%.
The same measure for `Cc1cccc(CN2CCc3ncnc(NC4CCC4)c3CC2)n1`: -152%; for `Cn1ccc(C(=O)NCCOc2ccc3c(c2)OCO3)cc1=O`: 5.97%.
Regarding `Cc1ccc(C)c(CN(CC(N)=O)C(C)C)c1`, the cytotoxicity at 10 µM was 0.477%.
Next, `CC(C)C(C(=O)N1CCCN(c2nccs2)CC1)n1cncn1` (stereo not drawn): -4.98%; `CN1CCC2(CCN(S(=O)(=O)c3ccc(-c4cnco4)s3)CC2)C1`: -0.0395%; `Cc1cc(C(=O)N2C[C@@H](CN(C)CCN(C)C)[C@@H](CO)C2)nc(C)n1`: 7.01%.
The same measure for `COC(=O)c1cccc(C2CNCCN2C)c1` (stereo not drawn): 0.5%.
Regarding `Cc1cc2n(n1)CC(CNC1CCN(c3ccc(F)cc3)CC1)CN2` (stereo not drawn), the cytotoxicity at 10 µM was -10.3%.
Next, `CCSC1=Nc2c(cnn2-c2ccc(Cl)cc2)C2=NCCCN12`: 8.49%; `CCOCC1CN(Cc2cccc(C#N)c2)Cc2nccn2C1` (stereo not drawn): -8.22%; `N#Cc1cccc(N2CC3(CCN(C(=O)c4ccncc4)C3)CC2=O)c1` (stereo not drawn): -1.75%.
For the compound `CCOc1ccc(NC(=O)Cn2cc(I)cn2)cc1`, the cytotoxicity at 10 µM worked out at 9.84%.
On to `CC(=O)NC(CC(=O)Nc1ccc(C)cn1)c1ccccc1` (stereo not drawn), for which the cytotoxicity at 10 µM was -12.5%.
The same measure for `COCCNc1nc2c(c(NCc3ccncc3)n1)CCNCC2`: -2.18%.
The same measure for `O=C1CC(c2ccncc2)C2(CCN(CCO)CC2)N1` (stereo not drawn): -3.4%.
On to `Cc1nccn1-c1cc(CNC(=O)c2ccccn2)ccn1`, for which the cytotoxicity at 10 µM is -11.5%.
Next, `CN(CC(=O)NS(=O)(=O)c1ccc(F)cc1)Cc1ccccc1`: 14.3%; `CCCN1CCC(c2nc3ccc(NCc4cccnc4)cn3n2)CC1`: -121%.
The same measure for `N#Cc1ccc(S(=O)(=O)NC(=O)c2ccc3c(c2)COC3)cc1`: 1.39%; for `CCOc1ccccc1C(CC(=O)Nc1ccccc1F)NC(C)=O` (stereo not drawn): -15.4%.
The same measure for `CN1CC(=O)N(c2cccnc2)CC12CCN(C(=O)c1cccnc1)C2` (stereo not drawn): 2.25%.
Consider `Cc1oc(-c2ccccc2)nc1CN1CCC(c2ccnn2C)CC1`, for which the cytotoxicity at 10 µM came to 15.6%.
Next, `Cc1nn(C)c2cn(CC(=O)N3CCN(c4ccccc4)CC3)nc12`: 6.94%.
As to `O=C1CCN(C(=O)NCC(c2ccccc2)c2ccccc2)CCN1`, the cytotoxicity at 10 µM was -1.44%.
The same measure for `CC(C)OCCCNC(=O)CN1CCC(N2CCN(C)C2=O)CC1`: -6.82%; for `O=C1NCC(C(=O)Nc2ccc(=O)n(Cc3ccccc3Cl)c2)N1` (stereo not drawn): -1.73%; for `O=C(c1ccc(C2CCCO2)s1)N1Cc2ccccc2C1` (stereo not drawn): -13.4%.
Consider `Cc1cc(N2CCOCC2)ccc1NC(C)c1nc(C(C)(C)C)no1` (stereo not drawn), for which the cytotoxicity at 10 µM is -12.7%.
For the compound `Cc1ccc(CN2CC3(CCNCC3)CCC2=O)c(F)c1F`, the cytotoxicity at 10 µM amounted to 4.95%.
With `Cc1nnc(CN2C[C@H](NC(=O)CC3CCCC3)[C@@H](C3CC3)C2)s1`, the cytotoxicity at 10 µM is -42.4%.
The same measure for `COc1cc(NC(=O)N2CCCC2c2nncn2C)ccc1Br` (stereo not drawn): 5.67%.
As for `Cn1cc(CN2CCC(F)(F)C3(CCN(c4ncccn4)C3)C2)cn1` (stereo not drawn), the cytotoxicity at 10 µM is -0.58%.
Next, `COc1ccc2c(c1)OCC(C(=O)NCc1nc3c(s1)CCCC3)C2` (stereo not drawn): -4.29%.
Next, `COc1ccc(COCC(O)CNC(=O)c2cnc(C)cn2)cc1` (stereo not drawn): -2%; `Cc1noc(NCc2cc(F)ccc2F)n1`: -4.86%.
In the case of `Cc1c(Cl)c(C(=O)NN2CCOCC2)nn1C`, the cytotoxicity at 10 µM worked out at 7.47%.
On to `COCCC(=O)N1CCC(c2cc3ncc(C)nc3[nH]2)CC1`, for which the cytotoxicity at 10 µM was -8.86%.
Next, `c1ccc(Cc2noc(CN3CCc4c(ncn4C4CC4)C3)n2)cc1`: 2.1%; `CN(C)C(=O)c1cc(-c2ccccc2)[nH]n1`: -4.5%; `OC1(CN2CCC(Oc3cccc(C(F)(F)F)c3)CC2)CCNC1` (stereo not drawn): 1.05%.
Next, `CCCN1CCC(CNC(=O)N2CCCC2c2c(C)n[nH]c2C)CC1` (stereo not drawn): -0.686%; `CC(c1nc(C(C)(C)C)no1)S(=O)(=O)CC(=O)N(C)C` (stereo not drawn): -0.0515%.
